Series [1] can be described thus: Stability in simulated gastric fluid assessed as parent compound remaining in absence of pancreatin after 2 hrs. In kind it is ADME, tissue-based, Stomach. To be noted: simulated gastric fluid without pancreatin; read-out: Stability.
The nature of series [2]: Stability in fed state simulated gastric fluid assessed as parent compound remaining in absence of pancreatin after 2 hrs. To be noted: fed state simulated gastric fluid without pancreatin; read-out: Stability. In kind it is ADME, tissue-based, Stomach.
Series [3] is described as follows: Stability in simulated gastric fluid assessed as parent compound remaining in absence of pepsin after 2 hrs. In kind it is ADME, tissue-based, Stomach. To be noted: simulated gastric fluid without pepsin; read-out: Stability. Summed up: (§1)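 Compound incubated for 120 min in fasted- or fed-state simulated gastric fluid, in simulated gastric fluid, or in buffer sGF (sGF prepared without pepsin), with water as reference medium. Remaining compound is expressed as percent of the t=0 concentration, as the mean of triplicates ± SD.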

Series [4] is described as follows: Stability in water assessed as parent compound remaining in absence of pancreatin after 2 hrs. The class given is physicochemical. To be noted: read-out: Stability.
The subject of series [5] is Mus musculus. Description: Tmax in C3H/HeN mouse assessed as compound 4 level at 10 mg/kg, po administered as single dose by LC-MS method. To be noted: in vivo. In kind it is ADME, organism-based. Summed up:
(§2)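 Single oral dose given to female C3H/HeN mice. Active principle was measured in urine over 0–24 h, and Cmax, Tmax and urine AUC0–24 were derived from the concentration profiles. The 7.7 mg/kg dose was given as a suspension. Values are means with SD for groups of three mice, or five at 7.7 mg/kg.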

Series [6] relates to Mus musculus. Description: Cmax in C3H/HeN mouse assessed as compound 4 level at 10 mg/kg, po administered as single dose by LC-MS method. The class given is ADME, organism-based. Details: dose 10 mg/kg, route oral; call rule not given here. Particulars: in vivo. In a few lines: as §2
The nature of series [7]: AUC (0 to 24 hrs) in C3H/HeN mouse urine assessed as compound 4 level at 10 mg/kg, po administered as single dose by LC-MS method. In kind it is ADME, organism-based. Details: dose 10 mg/kg, time < 24 hr, route oral. To be noted: in vivo. Summed up:
as §2

Series [8] is described as follows: Thermodynamic solubility of the compound in 50 mM pH 6.5 phosphate buffer by LC-MS method. In kind it is physicochemical. Particulars: read-out: Therm_solubility. In a few lines: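 Thermodynamic solubility determined in phosphate buffer (50 mM, pH 6.5).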
The nature of series [9]: Stability in fasted state simulated gastric fluid assessed as parent compound remaining in absence of pepsin after 2 hrs. The class given is ADME, tissue-based, Stomach. Particulars: fasted state simulated gastric fluid without pepsin; read-out: Stability. Summed up: as §1
Series [10] is described as follows: Stability in buffer simulated gastric fluid assessed as parent compound remaining in absence of pepsin after 2 hrs. Particulars: buffer simulated gastric fluid without pepsin.
Series [11] can be described thus: Stability in fasted state simulated gastric fluid assessed as parent compound remaining in absence of pancreatin after 2 hrs. In kind it is ADME, tissue-based, Stomach. To be noted: fasted state simulated gastric fluid without pancreatin; read-out: Stability.
Series [12] is described as follows: Stability in buffer simulated gastric fluid assessed as parent compound remaining in absence of pepsin after 2 hrs. The class given is ADME, tissue-based, Stomach. Particulars: buffer simulated gastric fluid without pepsin; read-out: Stability. In a few lines:
as §1

The nature of series [13]: Stability of the compound assessed as half life for human Caco2 cells phosphatase mediated compound hydrolysis at 62.5 uM by LC-MS method. In kind it is ADME, cell-based. Particulars: Caco-2 cells. In a few lines: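 Prodrug in Dulbecco's Modified Eagle's Medium (62.5 µM) applied to the apical chamber of the Caco-2 system. Unchanged prodrug was monitored by LC-MS, and t1/2 was calculated from remaining prodrug concentration versus incubation time.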

Series [14] is described as follows: Stability in water assessed as parent compound remaining in absence of pepsin after 2 hrs. In kind it is physicochemical. Particulars: read-out: Stability. In a few lines: as §1
Series [15] is described as follows: Stability in fed state simulated gastric fluid assessed as parent compound remaining in absence of pepsin after 2 hrs. To be noted: fed state simulated gastric fluid without pepsin; read-out: Stability. The class given is ADME, tissue-based, Stomach. In a few lines:
as §1

Series [16] is described as follows: Drug metabolism in human Caco2 cells assessed as active parent compound level in basolateral side at 62.5 uM applied at apical compartment measured after 60 mins by LC-MS method. In kind it is ADME, cell-based. To be noted: caco-2, 1 h. Summed up:
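Caco-2 monolayer. Test article in Dulbecco's Modified Eagle's Medium at 62.5 µM was applied to the apical chamber. After 60 min, the active principle that had accumulated in the basal receiver chamber was quantified.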

For series [17], the system named is Mus musculus. Description: Tmax in C3H/HeN mouse assessed as compound 5 level at 10 mg/kg, po administered as single dose by LC-MS method. The class given is ADME, organism-based. To be noted: in vivo. In a few lines: as §2
In series [18] the test system is Mus musculus. Description: Cmax in C3H/HeN mouse assessed as compound 5 level at 10 mg/kg, po administered as single dose by LC-MS method. Also noted: dose 10 mg/kg, route oral. To be noted: in vivo. The class given is ADME, organism-based. Summed up: as §2
A short description of series [19]: AUC (0 to 24 hrs) in C3H/HeN mouse urine assessed as compound 5 level at 10 mg/kg, po administered as single dose by LC-MS method. Also noted: time < 24 hr, dose 10 mg/kg, route oral. In kind it is ADME, organism-based. To be noted: in vivo. In a few lines: as §2

A value given as a limit tells only on which side of the number the result lay.

In general, Tmax refers to the time from dosing to the highest level. Broadly, the Cmax is the peak of the concentration-time curve. Broadly, the AUC is concentration integrated over time. A word on the half-life: it is how long it takes for the measured level to halve.

`N#Cc1ccc(-c2ccc(O[C@H]3O[C@H](CO)[C@@H](OP(=O)([O-])[O-])[C@H](O)[C@@H]3O)c(Cl)c2)cc1.[Na+].[Na+]`: the remaining at 2 h in [1], in series [2], in [3], in [4], in series [9] and in series [10] was over 80% each time. Also, the remaining at 2 h in series [11], in series [12], in [14] and in series [15] was over 80% in each case. Also, in the series with Mus musculus [5], the Tmax turned out to be 26.4 min. Moreover, in the series on Mus musculus [6], the Cmax came to 57000 ng/mL. Also, the AUC in [7] is 226.4 µg·h/mL. Also, the solubility thermodynamic in series [8] was over 3000 µg/mL. Also, the half-life at 62.5 µM in series [13] was found to be 43 min.
As to `N.N.O=P(O)(O)O[C@H]1[C@H](O)[C@H](O)[C@@H](Oc2ccc(-c3ccccc3)cc2)O[C@@H]1CO`, the solubility thermodynamic in [8] was 2700 µg/mL. For the same compound, the half-life at 62.5 µM in series [13] was over 60 min.
`N#Cc1ccc(-c2ccc(O[C@H]3O[C@H](CO)[C@@H](O)[C@H](O)[C@@H]3OP(=O)([O-])[O-])c(Cl)c2)cc1.[Na+].[Na+]`: the remaining at 2 h in [1], in [2], in [3], in [4], in series [9] and in series [10] was over 80% in each case. In addition, the remaining at 2 h in series [11], in [12], in series [14] and in series [15] was over 80% in each case. For the same compound, the solubility thermodynamic in series [8] was over 3000 µg/mL. Further, the half-life at 62.5 µM in series [13] stood at 13 min.
Regarding `N#Cc1ccc(-c2ccc(O[C@H]3O[C@H](COP(=O)([O-])[O-])[C@@H](O)[C@H](O)[C@@H]3O)c(Cl)c2)cc1.[Na+].[Na+]`, the remaining at 2 h in series [1], in series [2], in series [3], in series [4], in series [9] and in [10] was over 80% each time. The remaining at 2 h in series [11], in series [12], in series [14] and in series [15] was over 80% each time. Moreover, the solubility thermodynamic in series [8] is over 3000 µg/mL. Moreover, in series [13], the half-life at 62.5 µM is 48 min.
Regarding `N.N.O=P(O)(O)O[C@@H]1[C@@H](Oc2ccc(-c3ccccc3)cc2)O[C@H](CO)[C@@H](O)[C@@H]1O`, the solubility thermodynamic in series [8] was over 3000 µg/mL. Moreover, the half-life at 62.5 µM in series [13] came to 12 min.
On the same counts, the results for `N.N.O=P(O)(O)O[C@@H]1[C@H](O)[C@@H](Oc2ccc(-c3ccccc3)cc2)O[C@H](CO)[C@H]1O` are over 3000 µg/mL and 13 min.
On the same counts, the results for `N.N.O=P(O)(O)OC[C@H]1O[C@H](Oc2ccc(-c3ccccc3)cc2)[C@@H](O)[C@@H](O)[C@@H]1O` are over 3000 µg/mL and over 60 min.
Turning to `N.N.O=[N+]([O-])c1ccc2c(c1)CCN2c1ccc(O[C@H]2O[C@H](COCOP(=O)(O)O)[C@@H](O)[C@H](O)[C@@H]2O)cc1`, the Drug metabolism result in series [16] is “Dose-dependent effect”. For the same compound, in the series on Mus musculus [17], the Tmax was 180 min. Further, the solubility thermodynamic in [8] is over 3000 µg/mL. Further, the half-life at 62.5 µM in series [13] was found to be 11 min. In the series with Mus musculus [18], the Cmax was 4500 ng/mL. Moreover, the AUC in series [19] turned out to be 24.6 µg·h/mL.
Take `N#Cc1ccc(-c2ccc(O[C@H]3O[C@H](CO)[C@@H](O)[C@H](OP(=O)([O-])[O-])[C@@H]3O)c(Cl)c2)cc1.[Na+].[Na+]`: the Drug metabolism result in series [16] was “Dose-dependent effect”. Further, the time of peak concentration (Tmax) with Mus musculus [5] came to 54 min. The Cmax in the series on Mus musculus [6] turned out to be 40700 ng/mL. Besides, the AUC in series [7] was determined as 103.9 µg·h/mL. Besides, the solubility thermodynamic in [8] was over 3000 µg/mL. Also, the half-life at 62.5 µM in [13] stood at 12 min.
